A short description of series [1]: Drug uptake in tumor of C57BL/6J mouse xenografted with mouse B16F0 cells at 3.7 MBq, iv after 24 hrs by gamma scintigraphic imaging analysis relative to control. The format is ADME, organism-based, Neoplasm. Particulars: in vivo. In a few lines:
(§1)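 Male C57BL/6J mice (6-8 weeks) bearing subcutaneous B16F0 tumours (3×10^5 cells in PBS, right flank, isoflurane anaesthesia); on day 14 after implant, [125I]-labelled tracer given i.v. via tail vein, 3.7 MBq/mouse, in physiological serum (some tracers in 5% ethanol/physiological serum); 3-8 animals per compound. Under i.p. ketamine (100 mg/kg)–xylazine (10 mg/kg), 10 min planar scintigrams acquired in prone position, 15% window on 35 keV peak.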

A short description of series [2]: Drug uptake in tumor of C57BL/6J mouse xenografted with mouse B16F0 cells at 3.7 MBq, iv after 14 days by gamma scintigraphic imaging analysis relative to control. Particulars: in vivo, 336 h. It is filed as ADME, organism-based, Neoplasm. In short, it runs like this:
as §1

A short description of series [3]: Drug uptake in tumor of C57BL/6J mouse xenografted with mouse B16F0 cells at 3.7 MBq, iv after 5 days by gamma scintigraphic imaging analysis relative to control. Particulars: in vivo, 120 h. The format is ADME, organism-based, Neoplasm. In a few lines: as §1
Series [4] is described as follows: Ratio of drug uptake in tumor to muscle in C57BL/6J mouse xenografted with mouse B16F0 cells at 3.7 MBq, iv after 1 hr. To be noted: in vivo.
Series [5] in a line: Drug uptake in tumor of C57BL/6J mouse xenografted with mouse B16F0 cells at 3.7 MBq, iv after 7 days by gamma scintigraphic imaging analysis relative to control. It is filed as ADME, organism-based, Neoplasm. To be noted: in vivo, 168 h. In short, it runs like this:
as §1

Series [6] can be described thus: Drug uptake in tumor of C57BL/6J mouse xenografted with mouse B16F0 cells at 3.7 MBq, iv after 10 days by gamma scintigraphic imaging analysis relative to control. The format is ADME, organism-based, Neoplasm. Particulars: in vivo, 240 h. In short, it runs like this: as §1
Series [7] is described as follows: Drug uptake in tumor of C57BL/6J mouse xenografted with mouse B16F0 cells at 3.7 MBq, iv after 3 hrs by gamma scintigraphic imaging analysis relative to control. The format is ADME, organism-based, Neoplasm. To be noted: in vivo. In short, it runs like this: as §1
A short description of series [8]: Drug uptake in tumor of C57BL/6J mouse xenografted with mouse B16F0 cells at 3.7 MBq, iv after 6 hrs by gamma scintigraphic imaging analysis relative to control. The format is ADME, organism-based, Neoplasm. To be noted: in vivo. In a few lines:
as §1

The nature of series [9]: Drug uptake in tumor of C57BL/6J mouse xenografted with mouse B16F0 cells at 3.7 MBq, iv after 1 hr by gamma scintigraphic imaging analysis relative to control. It is filed as ADME, organism-based, Neoplasm. Particulars: in vivo. In a few lines:
as §1

The nature of series [10]: Drug uptake in tumor of C57BL/6J mouse xenografted with mouse B16F0 cells at 3.7 MBq, iv after 72 hrs by gamma scintigraphic imaging analysis relative to control. It is filed as ADME, organism-based, Neoplasm. To be noted: in vivo. In short, it runs like this: as §1
For series [11], the system named is Mus musculus. Nature of the series: Toxicity against C57BL/6J mouse xenografted with mouse B16F0 cells assessed as mortality at 3.7 MBq, iv after 2 days. The format is organism-based. To be noted: in vivo, 48 h. In short, it runs like this: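 Male C57BL/6J mice (6-8 weeks) were inoculated s.c. on the right flank with 3×10^5 B16F0 cells in 0.1 mL PBS under 2% isoflurane. On day 14 after implant they received the [125I]-labelled tracer i.v. via the tail vein at 3.7 MBq/mouse, in physiological serum (5% ethanol in physiological serum for non-salt forms), with 3–8 animals per compound. Survival was recorded 2 days post-injection.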

Each structure is given as a SMILES string.

Take `CCN(CCNC(=O)c1cnc2cc([125I])ccc2n1)CCOCCOCCOCCF.Cl`: the Drug uptake turned out to be 12.4 % ID/g in series [1]; 0.6 % ID/g in series [2]; 5.8 % ID/g in [3]; 2.7 % ID/g in series [5]; 1.3 % ID/g in series [6]; 12.1 % ID/g in series [7]. Moreover, the Drug uptake in series [8] was found to be 12.1 % ID/g; in series [9], 11.7 % ID/g; in [10] it was 8.6 % ID/g. For the same compound, the Ratio in series [4] is recorded as 5.76.
Take `CCN(CCNC(=O)c1cnc2cc([125I])ccc2n1)Cc1cn(CCF)nn1.Cl`: the Drug uptake in [1] stood at 15.6 % ID/g; in series [2], 1.8 % ID/g; in series [3] it was 8.6 % ID/g; in [5], 5.3 % ID/g; in series [6], 3.7 % ID/g; in series [7] it was 14.5 % ID/g. In addition, the values for the Drug uptake in [8], in [9] and in series [10] were 15.9 % ID/g, 13 % ID/g and 11 % ID/g, respectively. The Ratio in [4] is on record as 5.76.
As for `CCN(CC#CCF)CCNC(=O)c1cnc2cc([125I])ccc2n1.Cl`, the Drug uptake in series [1] turned out to be 23.5 % ID/g; in series [2] it was 2.2 % ID/g; in series [3] it was 11.6 % ID/g; in series [5], 8 % ID/g; in series [6] it was 4.2 % ID/g; in series [7], 18.3 % ID/g. For the same compound, the Drug uptake is recorded as 23.3 % ID/g in series [8], 12.3 % ID/g in series [9] and 14.9 % ID/g in series [10]. The Ratio in series [4] is given as 5.76.
`CCN(CCF)CCNC(=O)c1cnc2cc([125I])ccc2n1.Cl`: the Activity result in [11] is on record as “Toxic”. Moreover, the Drug uptake in [1] amounted to 24.8 % ID/g; in [2], 0.6 % ID/g; in series [3], 8.4 % ID/g; in [6] it was 1.6 % ID/g; in [7], 22.5 % ID/g; in [8] it was 25 % ID/g. For the same compound, the Drug uptake in series [9] was determined as 21.4 % ID/g; in series [10], 20 % ID/g.
Consider `CCN(C/C=C/CF)CCNC(=O)c1cnc2cc([125I])ccc2n1.Cl`, for which the Drug uptake in series [1] came out at 15 % ID/g; in [2], 1.3 % ID/g; in series [3] it was 5.6 % ID/g; in series [5], 3.3 % ID/g; in [6] it was 1.9 % ID/g; in series [7] it was 12.3 % ID/g. In addition, the results for the Drug uptake in [8], in series [9] and in series [10] were 13.9 % ID/g, 10.8 % ID/g and 10 % ID/g, respectively. In addition, the Ratio in series [4] is on record as 5.76.
For the compound `CCN(CCCF)CCNC(=O)c1cnc2cc([125I])ccc2n1`, the Drug uptake was found to be 11.4 % ID/g in series [1]; 0.8 % ID/g in [2]; 5.4 % ID/g in series [3]; 3 % ID/g in series [5]; 1.4 % ID/g in series [6]; 13.5 % ID/g in series [7]. In addition, the Drug uptake in series [8] is on record as 15.3 % ID/g; in [9] it was 10 % ID/g; in series [10] it was 8.5 % ID/g.
In the case of `CCN(CCNC(=O)c1cnc2cc([125I])ccc2n1)CCOCCOCCOCCOCCOCCOCCOCCF`, the Drug uptake in [1] amounted to 6.8 % ID/g; in [2], 0.3 % ID/g; in series [3], 2.7 % ID/g; in [5], 1.5 % ID/g; in series [6], 0.8 % ID/g; in series [7], 7.8 % ID/g. Also, the Drug uptake was 7.2 % ID/g in [8], 6.8 % ID/g in series [9] and 3.8 % ID/g in [10].
